Laboratory results taken from publication PMC12679438 (RSC Advances, 2025).
“Also recorded” adds a separate entry of the source. Like-named read-outs stand apart in the source and are kept apart here. Values belong to the compound of their own block, whether it stands above or below them.

Experiments:
MRC-5 = assay: MTS cytotoxicity assay, 72 h, MRC-5 fibroblasts; type: cell-based, human; settings: read-out: IC50 MRC-5
Method in brief: (§1)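 Human lines were kept at 37 °C, 5% CO2 in recommended medium plus 10% FCS, penicillin–streptomycin, 2 mM glutamine, 1 mM bicarbonate, 1 mM pyruvate and 20 mM HEPES, and were mycoplasma-tested biweekly. Cells were exposed to test compound for 72 h on a robotic screening platform, then read by MTS. DMSO-treated cells were the negative control. IC50 came from dose–response curves, mean of ≥6 replicates.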

A549 = assay: MTS cytotoxicity assay, 72 h, A549; type: cell-based, human; settings: read-out: IC50 A549
Method in brief: as §1

Jurkat = assay: MTS cytotoxicity assay, 72 h, Jurkat; type: cell-based, human
Method in brief: as §1

BJ = assay: MTS cytotoxicity assay, 72 h, BJ fibroblasts; type: cell-based, human
Method in brief: as §1

[1] = MTS cytotoxicity assay, statements over groups of cell lines of the panel; type: cell-based, human; settings: human
Method in brief: as §1

K562 = assay: MTS cytotoxicity assay, 72 h, K562; type: cell-based, human; settings: read-out: IC50 K562
Method in brief: as §1

RAMOS = assay: MTS cytotoxicity assay, 72 h, RAMOS; type: cell-based, human
Method in brief: as §1

U2OS = assay: MTS cytotoxicity assay, 72 h, U2OS; type: cell-based, human
Method in brief: as §1

HCT116 = assay: MTS cytotoxicity assay, 72 h, HCT116; type: cell-based, human; settings: read-out: IC50 HCT116
Method in brief: as §1

HCT116-p53 = assay: MTS cytotoxicity assay, 72 h, HCT116-p53; type: cell-based, human
Method in brief: as §1

CCRF-CEM = assay: MTS cytotoxicity assay, 72 h, CCRF-CEM; type: cell-based, human
Method in brief: as §1

malignant T-cell lines = settings: cited from earlier work
Recombinant ITK = target: T1, Recombinant ITK (Homo sapiens, UniProt Q08881); assay: In vitro biochemical kinase assay
T1 sequence (Q08881 1-620): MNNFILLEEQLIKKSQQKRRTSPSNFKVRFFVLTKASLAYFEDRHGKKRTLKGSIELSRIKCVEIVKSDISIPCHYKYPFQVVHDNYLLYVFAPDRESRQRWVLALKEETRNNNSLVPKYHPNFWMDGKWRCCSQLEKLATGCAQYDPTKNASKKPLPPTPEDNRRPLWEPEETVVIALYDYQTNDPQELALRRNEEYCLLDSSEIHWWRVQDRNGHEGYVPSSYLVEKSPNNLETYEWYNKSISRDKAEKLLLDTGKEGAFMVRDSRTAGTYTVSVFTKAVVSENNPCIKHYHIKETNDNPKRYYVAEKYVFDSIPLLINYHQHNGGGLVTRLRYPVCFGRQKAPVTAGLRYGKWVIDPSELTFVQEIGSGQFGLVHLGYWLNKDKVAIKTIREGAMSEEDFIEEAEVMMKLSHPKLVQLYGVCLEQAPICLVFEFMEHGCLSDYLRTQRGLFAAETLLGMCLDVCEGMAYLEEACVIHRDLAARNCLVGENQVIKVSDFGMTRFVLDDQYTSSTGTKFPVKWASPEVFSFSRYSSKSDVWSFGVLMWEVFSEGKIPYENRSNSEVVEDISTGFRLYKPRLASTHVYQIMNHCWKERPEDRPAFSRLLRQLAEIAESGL

p-ITK (Tyr551/Tyr511) = assay: Western blot of ITK phosphorylation in PHA-stimulated Jurkat cells; type: cell-based, human
Method in brief: (§2)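 Jurkat cells at 0.5 × 10^6 per mL were stimulated with PHA 5 µg per mL in RPMI/10% FCS for 15 min, then given test compound at 10, 2.25 or 0.62 µM for 24 h. Controls were 0.1% DMSO and unstimulated cells. RIPA lysates (30 µg) were run on 10% SDS-PAGE and probed for p-ITK/BTK (Tyr551/Tyr511), ITK, p-ERK1/2 (Thr202/Tyr204), ERK1/2 and GAPDH using fluorescent secondaries. Phospho/total ratios were normalised to GAPDH.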

[2] = tested on: panel of human cell lines; assay: MTS cytotoxicity assay, statements over groups of cell lines of the panel; type: cell-based; settings: for IC50: Homo sapiens
Method in brief: as §1

Recombinant BTK = Recombinant BTK (Homo sapiens, UniProt Q06187); assay: In vitro biochemical kinase assay
p-ERK1/2 (Thr202/Tyr204) = assay: Western blot of ERK1/2 phosphorylation in PHA-stimulated Jurkat cells; type: cell-based, human
Method in brief: as §2

[3] = Homo sapiens, Jurkat, read-out: IC50 Jurkat
[4] = Homo sapiens, BJ, read-out: IC50 BJ
[5] = BJ and MRC-5 non-cancerous fibroblast cell lines
[6] = Homo sapiens, Ramos, read-out: IC50 RAMOS
[7] = Homo sapiens, U2OS, read-out: IC50 U2OS
[8] = Homo sapiens, read-out: IC50 HCT116-p53
[9] = Homo sapiens, CCRF-CEM, read-out: IC50 CCRF-CEM
[10] = ITK/BTK null, MTS, 72 h, mean of ≥6 replicates
[11] = 72 h, read-out: IC50 across all tested cell lines

Chain of Recombinant BTK (Q06187 whole entry): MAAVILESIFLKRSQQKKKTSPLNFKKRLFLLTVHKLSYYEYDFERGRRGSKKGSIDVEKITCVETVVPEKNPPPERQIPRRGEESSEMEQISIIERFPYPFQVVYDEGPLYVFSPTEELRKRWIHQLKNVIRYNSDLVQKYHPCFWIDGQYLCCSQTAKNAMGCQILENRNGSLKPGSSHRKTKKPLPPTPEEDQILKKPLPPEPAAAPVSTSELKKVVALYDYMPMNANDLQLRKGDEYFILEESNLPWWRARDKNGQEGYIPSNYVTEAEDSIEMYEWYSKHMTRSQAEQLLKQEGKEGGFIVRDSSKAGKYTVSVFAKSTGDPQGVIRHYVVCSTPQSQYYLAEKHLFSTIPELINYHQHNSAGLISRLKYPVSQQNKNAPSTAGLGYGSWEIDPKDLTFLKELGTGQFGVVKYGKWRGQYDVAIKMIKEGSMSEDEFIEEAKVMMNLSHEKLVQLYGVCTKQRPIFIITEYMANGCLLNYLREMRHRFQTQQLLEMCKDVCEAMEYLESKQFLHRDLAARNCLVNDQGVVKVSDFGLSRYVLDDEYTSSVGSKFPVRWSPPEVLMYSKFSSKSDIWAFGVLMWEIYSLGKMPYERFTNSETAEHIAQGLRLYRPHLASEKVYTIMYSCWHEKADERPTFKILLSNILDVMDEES

Compound: O=C(c1ccc(F)cc1)C1CN(c2cc(-c3ccncc3)n[nH]c2=O)C1 [Compound 52, 4-(3-(4-fluorobenzoyl)azetidin-1-yl)-6-(pyridin-4-yl)pyridazin-3(2H)-one]
IC50 (MRC-5; Homo sapiens, MRC5, 72 h): > 50 µM
IC50 (A549; Homo sapiens, A549, 72 h): > 50 µM
IC50 (Jurkat; [3]): 20.7 µM
IC50 (BJ; [4]): > 50 µM
IC50 at 72 h ([1]; A549, HCT116, HCT116-p53 and U2OS ITK-null cancer cell lines): > 50 µM
IC50 at 72 h [1, 5]: > 50 µM
IC50 (K562; Homo sapiens, K562, 72 h): > 50 µM
IC50 (RAMOS; [6]): 13.2 µM
IC50 (U2OS; [7]): > 50 µM
IC50 (HCT116; Homo sapiens, HCT-116, 72 h): > 50 µM
IC50 (HCT116-p53; [8]): > 50 µM
IC50 (CCRF-CEM; [9]): > 50 µM

Compound: COc1cc(C)c(Sc2cnc(NC(=O)c3ccc(CNC(C)C(C)(C)C)cc3)s2)cc1C(=O)N1CCN(C(C)=O)CC1 (centres unmarked) [BMS-509744]
effect in malignant T-cell lines (malignant T-cell lines): induced pro-apoptotic signaling and G2/M cell cycle arrest

IC50 (Recombinant ITK): 0.87 µM
Compound: O=C(Nc1ccccc1)C1CN(c2cc(-c3cccc(F)c3)n[nH]c2=O)C1 [Compound 9, 1-(6-(3-fluorophenyl)-3-oxo-2,3-dihydropyridazin-4-yl)-N-phenylazetidine-3-carboxamide]
IC50 (MRC-5; Homo sapiens, MRC5, 72 h): 43.2 µM
IC50 (A549; Homo sapiens, A549, 72 h): > 50 µM
IC50 (Jurkat; [3]): 37.6 µM
IC50 (BJ; [4]): > 50 µM
total ITK level (p-ITK (Tyr551/Tyr511); PHA-stimulated Jurkat cells, 10 µM, 24 h): modest reduction
p-ITK (Tyr551/Tyr511) level (p-ITK (Tyr551/Tyr511); PHA-stimulated Jurkat cells, 10, 2.25, 0.62 µM for 24 h): reduced phosphorylation; also recorded: concentration-dependent decrease; also recorded: concentration-dependent significant reduction
p-ITK/ITK ratio (densitometry) (p-ITK (Tyr551/Tyr511); all concentrations tested, normalized to GAPDH): significant reduction
IC50 / cytotoxicity in non-ITK/BTK (ITK-null) cancer lines ([2]; A549, HCT116, HCT116-p53, U2OS, stated together in the text): inactive
IC50 / cytotoxicity in fibroblast cells ([2]; non-cancerous fibroblasts (BJ, MRC-5), stated together in the text): inactive
IC50 at 72 h [1, 5]: > 50 µM
IC50 (K562; Homo sapiens, K562, 72 h): > 50 µM
IC50 (RAMOS; [6]): 9.58 µM
IC50 (U2OS; [7]): > 50 µM
BTK inhibition (in words) (Recombinant BTK; ADP-Glo, 0–10 µM range): no measurable BTK inhibition; also recorded: no BTK inhibitory effect was observed; also recorded: absence of BTK activity
IC50 (HCT116; Homo sapiens, HCT-116, 72 h): > 50 µM
p-ERK1/2 (Thr202/Tyr204) level (p-ERK1/2 (Thr202/Tyr204); PHA-stimulated Jurkat cells, 10 µM (highest concentration), 24 h): reduced phosphorylation; also recorded: significant decrease
p-ERK/ERK ratio (densitometry) (p-ERK1/2 (Thr202/Tyr204); highest tested concentration, normalized to GAPDH): significant decrease
IC50 (HCT116-p53; [8]): > 50 µM
IC50 (CCRF-CEM; [9]): 19.5 µM

maximal inhibition of BTK (Recombinant BTK; at 10 µM): ≤ 50%
IC50 (Recombinant BTK; read-out: IC50 BTK activity, ADP-Glo, 0–10 µM range): > 10 µM
Compound: 1-(6-(3,5-difluorophenyl)-3-oxo-2,3-dihydropyridazin-4-yl)-N-(furan-2-ylmethyl)azetidine-3-carboxamide [Compound 22]
IC50 (MRC-5; Non-cancer fibroblasts, MTS, 72 h, mean of ≥6 replicates): > 50 µM
IC50 (A549; [10]): > 50 µM
IC50 (Jurkat; read-out: IC50 Jurkat, ITK positive, MTS, mean of ≥6 replicates): 11.2 µM
IC50 (BJ; read-out: IC50 BJ, Non-cancer fibroblasts, MTS, mean of ≥6 replicates): > 50 µM
IC50 (K562; BTK positive, MTS, 72 h, mean of ≥6 replicates): 21.4 µM
IC50 (RAMOS; read-out: IC50 RAMOS, BTK positive, MTS, mean of ≥6 replicates): 22.3 µM
IC50 (U2OS; read-out: IC50 U2OS, ITK/BTK null, MTS, mean of ≥6 replicates): 36.2 µM
BTK inhibition (in words) (Recombinant BTK; ADP-Glo, 0–10 µM range): partial BTK inhibition; also recorded: partial activity against BTK
IC50 (HCT116; [10]): 40.3 µM
IC50 (HCT116-p53; read-out: IC50 HCT116-p53, ITK/BTK null, MTS, mean of ≥6 replicates): 41.2 µM
IC50 (CCRF-CEM; read-out: IC50 CCRF-CEM, ITK positive, MTS, mean of ≥6 replicates): 18.5 µM

Compound: O=C(Nc1ccccc1)C1CN(c2cc(-c3ccc(F)cc3F)n[nH]c2=O)C1 [Compound 12, 1-(6-(2,4-difluorophenyl)-3-oxo-2,3-dihydropyridazin-4-yl)-N-phenylazetidine-3-carboxamide]
IC50 (MRC-5; Homo sapiens, MRC5, 72 h): 16.6 µM
IC50 (A549; Homo sapiens, A549, 72 h): 36.3 µM
IC50 (Jurkat; [3]): 33.9 µM
IC50 (BJ; [4]): 28.9 µM
IC50 ([2]; read-out: IC50 across multiple cancer lines): 18 to 37 µM
IC50 (K562; Homo sapiens, K562, 72 h): 31.8 µM
IC50 (RAMOS; [6]): 16.8 µM
IC50 (U2OS; [7]): 16.2 µM
IC50 (HCT116; Homo sapiens, HCT-116, 72 h): 37.1 µM
IC50 (HCT116-p53; [8]): 32.8 µM
IC50 (CCRF-CEM; [9]): 18 µM

Compound: COc1ccc(-c2cc(N3CC(C(=O)NCC(F)(F)F)C3)c(=O)[nH]n2)cc1 [Compound 37, 1-(6-(4-methoxyphenyl)-3-oxo-2,3-dihydropyridazin-4-yl)-N-(2,2,2-trifluoroethyl)azetidine-3-carboxamide]
IC50 (MRC-5; Homo sapiens, MRC5, 72 h): > 50 µM
IC50 (A549; Homo sapiens, A549, 72 h): > 50 µM
IC50 (Jurkat; [3]): > 50 µM
IC50 (BJ; [4]): > 50 µM
IC50 [2, 11]: > 50 µM
IC50 (K562; Homo sapiens, K562, 72 h): > 50 µM
IC50 (RAMOS; [6]): > 50 µM
IC50 (U2OS; [7]): > 50 µM
IC50 (HCT116; Homo sapiens, HCT-116, 72 h): > 50 µM
IC50 (HCT116-p53; [8]): > 50 µM
IC50 (CCRF-CEM; [9]): > 50 µM

inhibition of ITK activity (assay validation) (Recombinant ITK; ibrutinib 100 µM, vs. DMSO control): significant inhibition
Compound: C=CC(=O)N1CCC[C@@H](n2nc(-c3ccc(Oc4ccccc4)cc3)c3c(N)ncnc32)C1 [ibrutinib, reference compound]

Compound: O=C(Nc1ccccc1)C1CN(c2cc(-c3ccncc3)n[nH]c2=O)C1 [Compound 7, 1-(3-oxo-6-(pyridin-4-yl)-2,3-dihydropyridazin-4-yl)-N-phenylazetidine-3-carboxamide]
IC50 (MRC-5; Homo sapiens, MRC5, 72 h): > 50 µM
IC50 (A549; Homo sapiens, A549, 72 h): > 50 µM
IC50 (Jurkat; [3]): > 50 µM
IC50 (BJ; [4]): > 50 µM
IC50 [2, 11]: > 50 µM
IC50 (K562; Homo sapiens, K562, 72 h): > 50 µM
IC50 (RAMOS; [6]): > 50 µM
IC50 (U2OS; [7]): > 50 µM
IC50 (HCT116; Homo sapiens, HCT-116, 72 h): > 50 µM
IC50 (HCT116-p53; [8]): > 50 µM
IC50 (CCRF-CEM; [9]): > 50 µM
